Experimental data from ChEMBL document CHEMBL4406857, “Discovery of new small molecule inhibitors targeting isocitrate dehydrogenase 1 (IDH1) with blood-brain barrier penetration” (Eur J Med Chem, 2019).
pIC50: −log10 of the molar value. Active and inactive are the calls of the source. The rule behind the calls is not given here.

How the values were obtained:
[1] = biological target: Isocitrate dehydrogenase [NADP] cytoplasmic (Homo sapiens, UniProt O75874, R132H); test: (§1) Inhibition of recombinant human C-terminal His8-tagged IDH1 R132H mutant expressed in Escherichia coli BL21 assessed as reduction in NADPH consumption using alpha-ketoglutarate as substrate preincubated for 60 mins followed by substrate addition measured for 60 mins in presence of NADPH by diaphorase/resazurin-based assay
Chain of Isocitrate dehydrogenase [NADP] cytoplasmic (Homo sapiens, UniProt O75874, R132H) (O75874 2-414 R132H limits assumed): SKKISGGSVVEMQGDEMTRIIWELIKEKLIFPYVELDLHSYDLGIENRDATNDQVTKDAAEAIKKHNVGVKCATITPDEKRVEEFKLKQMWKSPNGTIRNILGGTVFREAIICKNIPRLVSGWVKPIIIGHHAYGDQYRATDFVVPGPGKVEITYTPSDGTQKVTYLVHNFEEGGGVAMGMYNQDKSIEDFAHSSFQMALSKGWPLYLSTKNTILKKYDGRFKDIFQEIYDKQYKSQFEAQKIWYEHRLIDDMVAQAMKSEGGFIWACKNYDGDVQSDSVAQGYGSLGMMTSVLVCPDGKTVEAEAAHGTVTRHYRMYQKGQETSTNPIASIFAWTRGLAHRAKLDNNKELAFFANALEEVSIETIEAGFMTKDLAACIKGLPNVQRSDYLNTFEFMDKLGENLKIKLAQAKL

[2] = biological target: T1, Isocitrate dehydrogenase [NADP] cytoplasmic (Homo sapiens, UniProt O75874, R132C); test: as §1, with “R132C” for “R132H”, “addition and” for “addition”, “diaphorase/resazurin-based fluorescence” for “diaphorase/resazurin-based”
T1 sequence (O75874 2-414 R132C limits assumed): as the sequence (O75874 2-414 R132H limits assumed) above, with H131C counted along it

[3] = Clearance in ICR mouse at 1 mg/kg, iv measured upto 24 hrs by LCMS analysis; format: ADME, organism-based; details: in vivo
In short: (§2)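 Male ICR mice (6-8 weeks, 20-25 g), nine animals, dosed 1 mg/kg by slow intravenous injection or 5 mg/kg orally. Blood sampled into EDTA at 5 min (iv only), 15 min, 30 min, 1, 2, 4, 8 and 24 h. Plasma stored at -20 °C, prepared by acetonitrile protein precipitation with dexamethasone internal standard, and analysed for parent compound. Values are means of three replicates.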

[4] = biological target: T1, Isocitrate dehydrogenase [NADP] cytoplasmic; test: Inhibition of IDH1 R132C mutant in human HT1080 cells assessed as reduction in 2-HG production incubated with compound for 48 hrs by D2HG assay kit based fluorescence assay; format: cell-based
[5] = Half life in ICR mouse at 5 mg/kg, po measured upto 24 hrs by LCMS analysis; format: ADME, organism-based; details: in vivo; in short: as §2
[6] = Half life in ICR mouse at 1 mg/kg, iv measured upto 24 hrs by LCMS analysis; format: ADME, organism-based; details: in vivo; in short: as §2
[7] = AUC in ICR mouse at 1 mg/kg, iv measured upto 24 hrs by LCMS analysis; format: ADME, organism-based; set-up: time < 24 hr, dose 1 mg/kg, route intravenous; details: in vivo; in short: as §2
[8] = biological target: Isocitrate dehydrogenase [NADP] cytoplasmic (Homo sapiens, UniProt O75874); test: Inhibition of wild type recombinant human C-terminal His8-tagged IDH1 expressed in Escherichia coli BL21 assessed as reduction in NADP consumption using DL-isocitrate as substrate preincubated for 60 mins followed by substrate addition and measured for 60 mins in presence of NADP by diaphorase/resazurin-based fluorescence assay
Chain of Isocitrate dehydrogenase [NADP] cytoplasmic (Homo sapiens, UniProt O75874) (O75874 whole entry): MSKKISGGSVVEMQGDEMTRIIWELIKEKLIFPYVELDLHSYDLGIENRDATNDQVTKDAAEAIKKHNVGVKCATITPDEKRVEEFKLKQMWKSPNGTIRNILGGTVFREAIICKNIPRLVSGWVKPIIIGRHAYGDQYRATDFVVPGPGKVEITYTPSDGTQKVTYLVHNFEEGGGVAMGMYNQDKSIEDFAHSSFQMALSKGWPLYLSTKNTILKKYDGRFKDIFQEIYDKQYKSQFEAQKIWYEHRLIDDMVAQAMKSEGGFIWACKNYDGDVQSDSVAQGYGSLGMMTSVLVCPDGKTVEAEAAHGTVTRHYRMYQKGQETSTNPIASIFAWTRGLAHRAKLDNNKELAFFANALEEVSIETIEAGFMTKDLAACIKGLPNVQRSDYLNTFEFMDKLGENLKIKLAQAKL

[9] = Cmax in ICR mouse at 5 mg/kg, po measured upto 24 hrs by LCMS analysis; format: ADME, organism-based; set-up: dose 5 mg/kg, route oral; details: in vivo; in short: as §2
[10] = AUC in ICR mouse at 5 mg/kg, po measured upto 24 hrs by LCMS analysis; format: ADME, organism-based; set-up: dose 5 mg/kg, time < 24 hr, route oral; details: in vivo; in short: as §2
[11] = Volume of distribution at steady state in ICR mouse at 1 mg/kg, iv measured upto 24 hrs by LCMS analysis; format: ADME, organism-based; details: in vivo, read-out: Vdss; in short: as §2
[12] = Oral bioavailability in ICR mouse at 5 mg/kg measured upto 24 hrs by LCMS analysis; format: ADME, organism-based; details: in vivo; for bioavailability: ICR; for F: 24 h; in short: as §2
[13] = Drug uptake in plasma of athymic BALB/c nude mouse xenografted with human HT1080 cells at 50 mg/kg, po administered as a single dose via gavage measured upto 24 hrs post dosing by LC-MS/MS analysis; format: ADME, organism-based; details: in vivo
In short: (§3)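 Female athymic nude mice carrying subcutaneous right-flank HT1080 xenografts (5 × 10^6 cells in PBS/Matrigel 1:1). Compound given by oral gavage as a suspension in 0.5% MC + 0.5% Tween 80 in water, 10 ml/kg. Blood taken by orbital sinus bleed; brain and tumour collected at 2, 6, 12 and 24 h, homogenized in PBS. Samples acetonitrile-precipitated with dexamethasone internal standard and measured by LC/MS/MS.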

[14] = Drug uptake in tumor of athymic BALB/c nude mouse xenografted with human HT1080 cells at 50 mg/kg, po administered as a single dose via gavage measured upto 24 hrs post dosing by LC-MS/MS analysis; format: ADME, organism-based, Neoplasm; details: in vivo; in short: as §3
[15] = Drug uptake in brain of athymic BALB/c nude mouse xenografted with human HT1080 cells at 50 mg/kg, po administered as a single dose via gavage measured upto 24 hrs post dosing by LC-MS/MS analysis; format: ADME, organism-based; details: in vivo; in short: as §3
[16] = tested on: HT-1080; test: In vivo inhibition of IDH1 R132C mutant in human HT1080 cells xenografted in athymic BALB/c nude mouse assessed as reduction in 2-HG level in tumor tissue at 50 mg/kg, po administered as a single dose via gavage measured upto 24 hrs post dosing by LC-MS/MS analysis; format: functional, organism-based
In short: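 HT1080 subcutaneous xenografts in female athymic nude mice, randomized block design, 12 mice per group. Oral gavage of suspension (0.5% MC + 0.5% Tween 80 in water, 10 ml/kg). Tumours collected at 2, 6, 12 and 24 h and frozen in liquid nitrogen. 2-HG measured by LC/MS/MS; percent inhibition taken relative to vehicle-treated mice, reported as mean ± SEM.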

[17] = Drug uptake in plasma of athymic BALB/c nude mouse xenografted with human HT1080 cells at 50 to 150 mg/kg, po administered as a single dose via gavage measured upto 24 hrs post dosing by LC-MS/MS analysis; format: ADME, organism-based; details: in vivo; in short: as §3
[18] = Drug uptake in tumor of athymic BALB/c nude mouse xenografted with human HT1080 cells at 50 to 150 mg/kg, po administered as a single dose via gavage measured upto 24 hrs post dosing by LC-MS/MS analysis; format: ADME, organism-based, Neoplasm; details: in vivo; in short: as §3
[19] = tested on: Isocitrate dehydrogenase [NADP] cytoplasmic (Homo sapiens), O75874 [R132H]; test: Inhibition of human IDH1 R132H mutant transfected in GL261 cells assessed as reduction in 2-HG production at 100 nM incubated with compound for 48 hrs by D2HG assay kit based fluorescence assay; format: cell-based
Chain of Isocitrate dehydrogenase [NADP] cytoplasmic (Homo sapiens), O75874 [R132H] (O75874 whole entry R132H): as the sequence (O75874 whole entry) above, with R132H counted along it

[20] = Drug uptake in brain of athymic BALB/c nude mouse xenografted with human HT1080 cells at 50 to 150 mg/kg, po administered as a single dose via gavage measured upto 24 hrs post dosing by LC-MS/MS analysis; format: ADME, organism-based; details: in vivo; in short: as §3

CC(C)[C@H]1C(C)OC(=O)N1c1ccnc(N[C@@H](C)c2ncn3c2CCc2cc(C(F)(F)F)ccc2-3)n1 (stereo not given in full)
pIC50 [1]: 7.38 | pIC50 [2]: 7.82

Cc1ccc2c(c1)CCc1c([C@H](C)Nc3nccc(N4C(=O)OC[C@@H]4[C@H](C)F)n3)ncn1-2
pIC50 [1]: 7.37 | pIC50 [2]: 7.79

C[C@H](Nc1nccc(N2C(=O)OC[C@@H]2[C@H](C)F)n1)c1ncn2c1CCc1c(Cl)cccc1-2
pIC50 [1]: 7.62 | pIC50 [2]: 7.09

C[C@H](Nc1nccc(N2C(=O)OC[C@@H]2[C@H](C)F)n1)c1ncn2c1COc1cc(Cl)ccc1-2
clearance [3]: 39 mL/min/kg | pIC50 [4]: 7.22 | half-life [5]: 144 min | half-life [6]: 60 min | AUC at 24 h [7]: 0.917 µM·h | pIC50 [8]: 5.15 | Cmax [9]: 1210 nM | AUC at 24 h [10]: 5.01 µM·h | Vd [11]: 2.3 L/kg | pIC50 [1]: 8.66 | bioavailability [12]: 109% | pIC50 [2]: 7.84

C[C@H](Nc1nccc(N2CC3(CC3)OC2=O)n1)c1ncn2c1CCc1cc(C(F)(F)F)ccc1-2
pIC50 [1]: < 5.00 | pIC50 [2]: 5.23

C[C@H](Nc1nccc(N2C(=O)OC[C@@H]2c2ccccc2)n1)c1ncn2c1CCc1cc(C(F)(F)F)ccc1-2
pIC50 [1]: 7.81 | pIC50 [2]: 7.85

N#Cc1ccnc(N2C(=O)CC[C@H]2C(=O)N(c2cncc(F)c2)[C@H](C(=O)NC2CC(F)(F)C2)c2ccccc2Cl)c1 [IVOSIDENIB]
clearance [3]: 9 mL/min/kg | half-life [5]: 210 min | Drug uptake [13]: Active | half-life [6]: 150 min | AUC at 24 h [7]: 2.97 µM·h | Drug uptake [14]: Active | Cmax [9]: 2260 nM | AUC at 24 h [10]: 11.2 µM·h | Vd [11]: 1.5 L/kg | Drug uptake [15]: Active | bioavailability [12]: 80%

C[C@H](Nc1nc(Cl)cc(N2C(=O)OC[C@@H]2[C@H](C)F)n1)c1ncn2c1CCc1cc(C(F)(F)F)ccc1-2
pIC50 [1]: 8.67 | pIC50 [2]: 7.63

C[C@H](Nc1nccc(N2C(=O)OC[C@@H]2[C@H](C)F)n1)c1ncn2c1CCCc1cc(C(F)(F)F)ccc1-2
pIC50 [1]: 7.35 | pIC50 [2]: 7.36

C[C@H](Nc1nccc(N2C(=O)OC[C@@H]2[C@H](C)F)n1)c1ncn2c1CCc1cc(F)ccc1-2
pIC50 [1]: 7.32 | pIC50 [2]: 7.35

C[C@H](Nc1nccc(N2C(=O)OC[C@@H]2[C@H](C)F)n1)c1ncn2c1COc1cc(C3CC3)ccc1-2
pIC50 [1]: 7.48 | pIC50 [2]: 7.61

CC1Cc2cc(C(F)(F)F)ccc2-n2cnc([C@H](C)Nc3nccc(N4C(=O)OC[C@@H]4[C@H](C)F)n3)c21 (stereo not given in full)
pIC50 [1]: 6.92 | pIC50 [2]: 6.92

C[C@H](Nc1nccc(N2C(=O)OC[C@@H]2[C@H](C)F)n1)c1ncn2c1CCc1cc(Cl)ccc1-2
clearance [3]: 50 mL/min/kg | pIC50 [4]: 7.27 | half-life [5]: 204 min | half-life [6]: 102 min | AUC at 24 h [7]: 0.717 µM·h | Cmax [9]: 932 nM | AUC at 24 h [10]: 4.02 µM·h | Vd [11]: 4.3 L/kg | pIC50 [1]: 8.64 | bioavailability [12]: 117% | pIC50 [2]: 7.82

C[C@H](Nc1nccc(N2C(=O)OC[C@@H]2[C@H](C)F)n1)c1ncn2c1sc1cc(C(F)(F)F)ccc12
pIC50 [1]: 7.72 | pIC50 [2]: 7.76

C[C@H](Nc1ncc(F)c(N2C(=O)OC[C@@H]2[C@H](C)F)n1)c1ncn2c1CCc1cc(C(F)(F)F)ccc1-2
clearance [3]: 21 mL/min/kg | half-life [5]: 150 min | half-life [6]: 84 min | AUC at 24 h [7]: 1.52 µM·h | Cmax [9]: 1700 nM | AUC at 24 h [10]: 12.7 µM·h | Vd [11]: 2.1 L/kg | pIC50 [1]: 8.68 | F [12]: 165% | pIC50 [2]: 7.77

C[C@H](Nc1nccc(N2C(=O)OC[C@@H]2[C@H](C)F)n1)c1ncn2c1CCc1cc(C(F)(F)F)ccc1-2
clearance [3]: 23 mL/min/kg | inhibition [16]: Active | pIC50 [4]: 7.80 | half-life [5]: 150 min | half-life [6]: 90 min | Drug uptake [17]: Active | AUC at 24 h [7]: 1.44 µM·h | Drug uptake [18]: Active | pIC50 [8]: 5.18 | Cmax [9]: 1690 nM | AUC at 24 h [10]: 11 µM·h | inhibition [19]: Active | Drug uptake [20]: Active | Vd [11]: 2.3 L/kg | pIC50 [1]: 8.40 | bioavailability [12]: 150% | pIC50 [2]: 8.09

C[C@H](Nc1nccc(N2C(=O)OC[C@@H]2[C@H](C)F)n1)c1ncn2c1COc1cc(C(F)(F)F)ccc1-2
clearance [3]: 30 mL/min/kg | pIC50 [4]: 7.92 | half-life [5]: 150 min | half-life [6]: 126 min | AUC at 24 h [7]: 1.02 µM·h | pIC50 [8]: 5.55 | Cmax [9]: 1120 nM | AUC at 24 h [10]: 8.46 µM·h | Vd [11]: 5.2 L/kg | pIC50 [1]: 8.57 | F [12]: 152% | pIC50 [2]: 8.03

C[C@H](Nc1nccc(N2C(=O)OC3(COC3)[C@@H]2c2ccccc2)n1)c1ncn2c1CCc1cc(C(F)(F)F)ccc1-2
pIC50 [1]: 7.47 | pIC50 [2]: 8.01

C[C@H](Nc1nccc(N2C(=O)OC[C@@H]2[C@H](C)F)n1)c1ncn2c1CSc1cc(C(F)(F)F)ccc1-2
pIC50 [1]: 7.62 | pIC50 [2]: 7.62

C[C@H](Nc1nccc(N2C(=O)OC[C@@H]2[C@H](C)F)n1)c1ncn2c1COc1cc(C#N)ccc1-2
pIC50 [1]: 6.32 | pIC50 [2]: 6.40

CC1Cc2c([C@H](C)Nc3nccc(N4C(=O)OC[C@@H]4[C@H](C)F)n3)ncn2-c2ccc(C(F)(F)F)cc21 (stereo not given in full)
pIC50 [1]: 6.89 | pIC50 [2]: 7.03

CC(C)[C@H]1COC(=O)N1c1ccnc(N[C@@H](C)c2ncn3c2CCc2cc(C(F)(F)F)ccc2-3)n1
clearance [3]: 109 mL/min/kg | pIC50 [4]: 7.90 | half-life [5]: 120 min | half-life [6]: 30 min | AUC at 24 h [7]: 0.312 µM·h | Cmax [9]: 730 nM | AUC at 24 h [10]: 1.65 µM·h | Vd [11]: 3 L/kg | pIC50 [1]: 9.00 | bioavailability [12]: 109% | pIC50 [2]: 8.03

CC(C)[C@@H]1N(c2ccnc(N[C@@H](C)c3ncn4c3CCc3cc(C(F)(F)F)ccc3-4)n2)C(=O)OC1(C)C
pIC50 [1]: 7.29 | pIC50 [2]: 7.73

C[C@H](Nc1nccc(N2C(=O)OC[C@@H]2[C@H](C)F)n1)c1ncn2c1CCc1ccc(C(F)(F)F)cc1-2
pIC50 [1]: 7.74 | pIC50 [2]: 8.10

COc1ccc2c(c1)OCc1c([C@H](C)Nc3nccc(N4C(=O)OC[C@@H]4[C@H](C)F)n3)ncn1-2
pIC50 [1]: 7.21 | pIC50 [2]: 6.81
